# Measured values taken from ChEMBL document CHEMBL1135330, “Synthesis and evaluation of 4-hydroxyphenylacetic acid amides and 4-hydroxycinnamamides as antioxidants” (Bioorg Med Chem Lett, 2002).
# What was measured:
# Rattus norvegicus [1] = species on record: Rattus norvegicus; assay: Neuroprotective action was estimated in terms of its inhibitory concentration against [Fe2+]/AA- induced toxicity; format: functional
# Method in brief: (§1)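 Primary rat cortical cultures at 12–14 days in vitro were HBSS-washed and exposed for 2 h to Fe2+ (100 μM)/ascorbic acid (25 μM), with compound at various concentrations present during the insult. Cultures were then washed and held in MEM plus 21 mM glucose at 37 °C, 5% CO2.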
# Rattus norvegicus [2] = species on record: Rattus norvegicus; assay: Compound was tested for its DPPH radical scavenging activity in rat brain homogenates; format: functional
# Rattus norvegicus [3] = species on record: Rattus norvegicus; assay: Compound was tested for its inhibitory concentration against formation of lipid peroxides in rat brain homogenates by thiobarbituric acid reactive substances (TBARS) assay according to the method of Stocks.; format: functional
# Method in brief: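 Lipid peroxidation was run on rat brain homogenate (pH 7.4) supernatant after 1000 × g for 10 min. It was started with 0.02 mM FeCl2 and 0.25 mM ascorbic acid for 30 min at 37 °C and stopped with perchloric acid. After re-centrifugation, the supernatant was reacted with 0.5% TBA at 80 °C for 1 h, cooled, and read at 532 nm.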
# Rattus norvegicus [4] = species on record: Rattus norvegicus; assay: Compound was evaluated for its inhibitory concentration against [Fe2+]/AA- induced oxidative neuronal damage in primary cultured rat cortical cells; format: functional, cell-based; method in brief: as §1
# Rattus norvegicus [5] = species on record: Rattus norvegicus; assay: Compound was evaluated for its inhibitory concentration against X/XO- induced oxidative neuronal damage in primary cultured rat cortical cells; format: functional, cell-based
# Method in brief: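 Primary rat cortical cultures at 12–14 days in vitro were washed with HBSS and exposed for 10 min to xanthine (0.5 mM)/xanthine oxidase (10 mU/mL), with compound at various concentrations present during the insult. They were then washed and kept in MEM plus 21 mM glucose at 37 °C, 5% CO2.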
# Rattus norvegicus [6] = species on record: Rattus norvegicus; assay: Compound was evaluated for its inhibitory concentration against hydrogen peroxide- induced oxidative neuronal damage in primary cultured rat cortical cells; format: functional, cell-based
# Method in brief: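 Cortical cultures from rat, 12–14 days in vitro, were HBSS-washed and exposed to H2O2 for 5 min, with compound at various concentrations present during the exposure. Cultures were then washed and kept in MEM plus 21 mM glucose at 37 °C, 95% air/5% CO2.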
# Rattus norvegicus [7] = species on record: Rattus norvegicus; assay: Neuroprotective action was estimated in terms of its inhibitory concentration against superoxide and hydroxyl radicals measured by the leakage of cytoplasmic enzyme lactate dehydrogenase (LDH).; format: functional
# Rattus norvegicus [8] = species on record: Rattus norvegicus; assay: Neuroprotective action was estimated in terms of its inhibitory concentration against superoxide and hydroxyl radicals measured by the leakage of cytoplasmic enzyme lactate dehydrogenase (LDH); found highly potent; format: functional
structure (smiles),measurement,setting,value
CCCCOc1cc(CC(=O)NCCCc2ccc(C)c(C)c2)ccc1O,IC50,Rattus norvegicus [1],4.2 µM
same,IC50,Rattus norvegicus [2],162 µM
same,IC50,Rattus norvegicus [3],9.28 µM
Cc1ccc(CCCNC(=O)/C=C/c2ccc(O)c(O)c2)cc1C,IC50,Rattus norvegicus [4],23.7 µM
same,IC50,Rattus norvegicus [5],2.54 µM
same,IC50,Rattus norvegicus [6],5.91 µM
same,IC50,Rattus norvegicus [2],34.3 µM
same,IC50,Rattus norvegicus [3],1.11 µM
COc1cc(CC(=O)NCCCc2ccc(C)c(C)c2)ccc1O,IC50,Rattus norvegicus [2],179 µM
same,IC50,Rattus norvegicus [3],25.9 µM
Cc1ccc(CCCNC(=O)Cc2cc(O)c(O)c(O)c2)cc1C,IC50,Rattus norvegicus [4],26.8 µM
same,IC50,Rattus norvegicus [5],34.8 µM
same,IC50,Rattus norvegicus [6],35 µM
same,IC50,Rattus norvegicus [2],21.3 µM
same,IC50,Rattus norvegicus [3],1.81 µM
Cc1ccc(CCCNC(=O)Cc2ccc(O)c(O)c2)cc1C,IC50,Rattus norvegicus [7],2.4 µM
same,IC50,Rattus norvegicus [8],2.4 µM
same,IC50,Rattus norvegicus [4],2.4 µM
same,IC50,Rattus norvegicus [5],3.3 µM
same,IC50,Rattus norvegicus [6],6.03 µM
same,IC50,Rattus norvegicus [2],31 µM
same,IC50,Rattus norvegicus [3],2.6 µM
Cc1ccc(CCCNC(=O)Cc2ccc(O)c(OC(C)C)c2)cc1C,IC50,Rattus norvegicus [1],34.2 µM
same,IC50,Rattus norvegicus [2],> 300 µM
same,IC50,Rattus norvegicus [3],19.4 µM
COc1cc(/C=C/C(=O)NCCCc2ccc(C)c(C)c2)cc(OC)c1O,IC50,Rattus norvegicus [1],5.4 µM
same,IC50,Rattus norvegicus [2],89.1 µM
same,IC50,Rattus norvegicus [3],3.41 µM
Cc1ccc(CCCNC(=O)Cc2ccc(O)c(Oc3ccccc3)c2)cc1C,IC50,Rattus norvegicus [2],> 300 µM
same,IC50,Rattus norvegicus [3],32 µM
COc1cc(/C=C/C(=O)NCCCc2ccc(C)c(C)c2)ccc1O,IC50,Rattus norvegicus [2],82.2 µM
same,IC50,Rattus norvegicus [3],9.94 µM
CCOc1cc(CC(=O)NCCCc2ccc(C)c(C)c2)ccc1O,IC50,Rattus norvegicus [2],182 µM
same,IC50,Rattus norvegicus [3],24 µM
COc1cc(CC(=O)NCCCc2ccc(C)c(C)c2)cc(OC)c1O,IC50,Rattus norvegicus [2],50.1 µM
same,IC50,Rattus norvegicus [3],11.8 µM
Cc1c(C)c2c(c(C)c1O)CC[C@@](C)(CCC[C@H](C)CCC[C@H](C)CCCC(C)C)O2 [ALPHA-TOCOPHEROL],IC50,Rattus norvegicus [3],4.68 µM
Cc1cc(C(C)(C)C)c(O)c(C(C)(C)C)c1 [BUTYLATED HYDROXYTOLUENE],IC50,Rattus norvegicus [3],4.03 µM
Cc1c(C)c2c(c(C)c1O)CCC(C)(C(=O)O)O2 (stereo unspecified) [TROLOX],IC50,Rattus norvegicus [4],431 µM
same,IC50,Rattus norvegicus [5],202 µM
same,IC50,Rattus norvegicus [6],330 µM
